# Source: PubChem BioAssay AID1296 (Columbia University Molecular Screening Center, 2008)
# About 1,000 (0.77%) of roughly 130,000 compounds were called active. About 1% were inconclusive and are not listed.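 How the source made its calls: active means activation at 2 µM above a set limit, confirmed on inspection of the cell images; inconclusive means above the set limit but not confirmed on image inspection; inactive means the rest.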 The full list was thinned out, with actives kept by preference.
# Assay: activators of insulin promoter-driven GFP, primary screen, imaging, TRM-6 cells (human fetal islet line), eGFP reporter, cell count (AID 1296;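 on activation: share of cells whose green reporter signal exceeds an intensity cutoff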;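 on normalized cell count: cells counted after 48 h compound exposure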)
# Conditions: at 2 µM; activation: stronger effect = higher value, plate-scaled: unstimulated 0, stimulated control 100; normalized cell count: measured here: cell count (toxicity)
# Summary of the method: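 Test system: TRM-6 insulin promoter–eGFP reporter cells / Quantity: 1,000 cells per well / Reagent: tamoxifen inducer, 0.75 µM, in seeding medium / Compound dosing: 2 µM final, single concentration / Schedule: overnight tamoxifen, then two-day compound incubation at 37 °C / Measured by: automated fluorescence imaging of paraformaldehyde-fixed, Hoechst-counterstained cells, green channel / Read-out: percent activation from GFP-positive cell fraction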
Structure (SMILES),activation,normalized cell count
COc1ccc(CS(=O)/C(Cl)=C(/Cl)C(=O)Nc2ccc(OC)nc2)cc1 (centres undefined),669% (active),10.6%
COc1ccc(CC(=O)NCc2nnc(SCC(=O)Nc3ncc(C)s3)n2C)cc1,-5.56% (inactive),192%
O=C(Nc1ccncc1)c1cc2ccccc2o1,342% (inactive),93.3%
CC1=NNC(=O)C1CCC(=O)N/N=C\c1ccc(Cl)c(Cl)c1 (centres undefined),0% (inactive),124%
Cc1cccc(NC(=O)C2CC(=O)OC23CCCC3)c1 (centres undefined),7.14% (inactive),75.4%
Cc1nn2c3cc(N4CCOCC4)ccc3nc2c2ccccc12,63.5% (inactive),79.7%
CCC(C)(C(=O)NC1CCCCC1)N(C)C(=O)c1ccc2c(c1)OCO2 (centres undefined),8.57% (inactive),95.1%
Cn1nc(-c2ccc(N3CCOCC3)c(NC(=O)c3ccccc3)c2)c2ccccc2c1=O,0% (inactive),95.6%
Cc1ccc(C(=O)N/C(=C\c2cccs2)C(=O)NCCc2ccccn2)cc1C,392% (active),87.4%
Cc1ccc(C2CC2C(=O)NN)cc1 (centres undefined),0% (inactive),90.7%
CC(C)CCC(C)NC(=O)c1ccc2nccnc2c1 (centres undefined),6.67% (inactive),43.3%
CC(C)COP(=O)(c1ccc(N(C)C)cc1)C(Nc1ccccc1)c1cccnc1 (centres undefined),2.94% (inactive),145%
O=C(CN(c1cccc(Cl)c1)S(=O)(=O)c1ccccc1)NN=C1CCCC1,-5.88% (inactive),82.1%
CCOc1ccc(S(=O)(=O)Nc2ccncc2)c(C)c1C,-72.7% (inactive),133%
COc1ccc(-c2noc(-c3ccc(C)cc3)n2)cc1,1.41% (inactive),143%
O=Cc1cn(Cc2ccccc2)nc1-c1cccnc1,2.44% (inactive),212%
O=C(NCN1CCN(CCO)CC1)c1cnccn1,6.67% (inactive),83.1%
O=C(Nc1ccc(S(=O)(=O)N2CCc3ccccc3C2)cc1)c1ccccc1,407% (active),116%
COc1cc(NC(=S)NCCSc2ccc(C)cc2)cc(OC)c1,-3.12% (inactive),116%
COc1cc(NC(=O)Nc2ccc(C)cc2)cc([N+](=O)[O-])c1,-6.45% (inactive),133%
Cn1cc(/C=C/c2nc3ccccc3c(=O)n2-c2cccc([N+](=O)[O-])c2)c2ccccc21,-9.09% (inactive),111%
Cc1ccc(S(=O)(=O)c2ccc(Cl)cc2)cc1S(=O)(=O)NC(C(=O)O)C(C)C (centres undefined),3.85% (inactive),127%

Structure (SMILES),activation,normalized cell count
CCN1CCN(C(C(=O)NC2CCCC2)c2cc3c(cc2[N+](=O)[O-])OCO3)CC1 (centres undefined),6.67% (inactive),84.9%
O=C(NC1CC1)c1cccc(Br)c1,-3.12% (inactive),91.1%
CCNc1nc(NC(C)C)nc(N2CC(=O)N(CC(=O)OCC)C2=N)n1,344% (active),69.4%
COc1cc(/C=C2/C(=O)ON=C2C)ccc1OCc1cccc(F)c1,0% (inactive),98.9%
CN1/C(=C\C=C2\N=C(c3ccc(F)cc3)OC2=O)C(C)(C)c2ccccc21,121% (active),53.1%
CCN(CC(=O)NC(=O)NCc1ccccc1)Cc1nc2ccccc2c(=O)[nH]1,8.33% (inactive),68.7%
CCOC(=O)C(NC(=O)CC(C)C)(Nc1sc2c(c1C(N)=O)CCCC2)C(F)(F)F (centres undefined),450% (active),72.9%
CCCn1c(=S)[nH]c2ccc(C(F)(F)F)cc21,205% (active),78%
CN(C)c1ccc(/C=C2\NC(=S)N(Cc3ccccc3)C2=O)cc1,170% [may fluoresce] (active),95.4%
CCCCc1nc(NCc2ccccc2)c(C#N)c2c1CCCC2,-3.7% (inactive),115%
COc1ccc(C)cc1Nc1nc(-c2c(C)[nH]c3ccccc23)cs1,-3.7% (inactive),68.8%
O=C(CN1C(=O)NC2(CCCCCC2)C1=O)NC1CC1,542% (active),78.5%
COc1ccc(-c2nc(-c3ccccc3)no2)c(OC)c1,0% (inactive),103%
COc1ccc(C)cc1NC(=O)CSc1ccc(Cl)cc1,-5.56% (inactive),93.7%
COc1ccc(N(C(=O)c2ccc(C)cc2)S(=O)(=O)c2cccs2)cc1,3.85% (inactive),171%
CCCC(=O)NC(Nc1ccccc1OC)C(Cl)(Cl)Cl (centres undefined),-4.35% (inactive),88%
CC(C)NC(=O)C(=O)N/N=C/c1ccco1,0% (inactive),130%
O=C(CN1C(=O)CCC1=O)Nc1ccc(S(=O)(=O)N2CCOCC2)cc1,-10% (inactive),72.6%
CCN(CC)S(=O)(=O)c1cc(C(=O)Nc2ccccn2)ccc1C,309% (inactive),42.6%
CC(C)CCNC(=O)CC1C(=O)N(Cc2ccccc2)C(C)c2nc3ccccc3n21 (centres undefined),127% (inactive),118%
COCCNC(=S)c1ccc(OC)cc1,433% (active),62.5%
O=C(COc1ccc2c(C(F)(F)F)cc(=O)oc2c1)Nc1ccc2c(c1)OCCO2,2.7% (inactive),112%

Structure (SMILES),activation,normalized cell count
O=C(CSc1nnc(-c2ccoc2)o1)N1CCOCC1,-9.09% (inactive),105%
Cc1ccc(N/N=C2\COC(C)(C)CC2=O)cc1,7.14% (inactive),67.8%
C/C(=N\NC(=O)c1ccc(NS(=O)(=O)c2cccs2)cc1)c1ccc2ccccc2c1,157% (inactive),72.7%
Cc1cccc(C(=O)Nc2ccc(C(=O)/C=C/c3cccs3)cc2)c1,9.3% (inactive),81.7%
COc1ccc(C(=O)CSc2n[nH]c(N)n2)cc1,7.41% (inactive),116%
C=CCOc1c(Br)cc(/C=N\n2nnnc2N)cc1OC,0% (inactive),53.2%
CCOc1ccc(N2C(=O)Nc3ccccc3C2(O)C(=O)NCc2ccco2)cc1 (centres undefined),0% (inactive),74.7%
Cc1nc(NC(=O)C2CCCCC2)sc1C,0% (inactive),50%
O=C(CN1C(=O)NC2(CCCCC2)C1=O)NCCC1=CCCCC1,-3.7% (inactive),86.8%
COCCn1c(SCC(=O)Nc2ccc3c(c2)CCC3)nc2ccccc2c1=O,1.3% (inactive),117%
CCS(=O)(=O)Nc1cc(C(=O)OC)ccc1C(=O)OC,-6.67% (inactive),104%
Cc1cccc(N(C(=O)Cc2cccs2)C(C(=O)NCc2ccco2)c2ccncc2)c1 (centres undefined),107% (inactive),58.7%
COC(=O)c1ccc(COC(=O)c2c(C)nn(Cc3ccccc3Cl)c2Cl)o1,5.26% (inactive),164%
CCCCOc1ccc(C(=O)NN2CCN(C)CC2)cc1,0% (inactive),149%
Cc1ccc2c(NC(=O)C3CC3)cccc2n1,140% (active),109%
O=C(Nc1ccccc1F)c1ccc(Cn2cc(Br)cn2)cc1,0% (inactive),118%
CC(Sc1nncn1C)C(=O)Nc1cc(C(F)(F)F)ccc1N1CCOCC1 (centres undefined),0% (inactive),135%
CCCN1CC=C2C(C#N)=C(N)C(C#N)(C#N)C(c3cc(OC)ccc3OC)C2C1 (centres undefined),178% (active),123%
CSCCC(=O)N1CCCC(CNC(=O)c2ccccc2Cl)C1 (centres undefined),7.14% (inactive),83%
CC(C)(C)N1CC(c2nc3ccccc3n2Cc2ccc(F)cc2)CC1=O (centres undefined),80% (active),127%
O=C(Cc1coc2ccc3ccccc3c12)NCc1cccs1,-2.94% (inactive),153%
Cc1cc(=O)oc(C)c1C(=O)N1CCCCC1,5.26% (inactive),82.9%

Structure (SMILES),activation,normalized cell count
COc1cc(OC)cc(-c2nc3ccccc3c(=O)n2NC(=O)c2cccnc2Cl)c1,-5.56% (inactive),107%
CCN1/C(=C/c2ccc3ccc(C)cc3[n+]2CC)Sc2ccccc21,567% (active),10.5%
Cc1nn(C)c(Oc2ccccc2)c1[N+](=O)[O-],7.04% (inactive),55.2%
Cc1ccc(/C=C(\C#N)C(=O)Nc2cccc3ncccc23)o1,2.7% (inactive),106%
Cc1nn(-c2ccccc2)c(C)c1/C=C/C(=O)OC(C)C(N)=O (centres undefined),-68.8% (inactive),181%
O=C(Nc1ccccc1)OCc1cn(-c2ccc(Cl)cc2)nn1,6.06% (inactive),118%
O=C(CCCN1C(=O)CCC1=O)Nc1ccc(Cl)c(C(F)(F)F)c1,444% (active),46.3%
Cc1ccccc1OCC(=O)NCC(=O)OCC(=O)c1ccc2ccccc2c1,-2.78% (inactive),105%
O=C(COC(=O)c1cc(S(=O)(=O)N2CCCCC2)ccc1Cl)NCc1ccco1,-5.56% (inactive),260%
CSCc1ccc(C(=O)Nc2cc(C)cc(C)c2)cc1,-9.09% (inactive),139%
CC(C)(C)NCCCOc1ccc(Cl)cc1C(C)(C)C,108% (inactive),74%
OCCNCCOc1ccc(Cl)c(Cl)c1,-3.85% (inactive),86.5%
CC(CC(=O)O)C(=O)c1ccc(Cl)c([N+](=O)[O-])c1 (centres undefined),6.67% (inactive),136%
O=C(Nc1ccccc1)N1CCN(Cc2ccccc2)CC1,4.22% (inactive),57.8%
COc1ccc(-c2nc3ccccc3n2CCC(C)C)cc1OC,-9.86% (inactive),74.4%
c1ccc(CC2CCN(c3nc4ccccc4n4cnnc34)CC2)cc1,-7.14% (inactive),111%
COc1ccc(-c2noc(CSc3ccc(C)cc3)n2)cc1,521% (active),77.9%
COC(=O)c1[nH]c2ccccc2c1NC(=O)CN1CCCc2ccccc21,209% (active),75.4%
Cc1nc(CC(=O)NNS(=O)(=O)c2ccc(F)c(Cl)c2)cs1,-7.69% (inactive),104%
CCOC(=O)c1[nH]c2ccc(OC)cc2c1NC(=O)N1CCOCC1,3.57% (inactive),45.3%
CCN(CC)C(=O)CSc1ncnc2c1cnn2-c1ccccc1,392% (inactive),43.6%
